{"source": "ChEMBL document CHEMBL4350961", "about": "“Discovery of Pyrrolo[3,2- d]pyrimidin-4-one Derivatives as a New Class of Potent and Cell-Active Inhibitors of P300/CBP-Associated Factor Bromodomain” (J Med Chem, 2019)", "key": {"[1]": {"target": "Mitogen-activated protein kinase 14 (Homo sapiens) (UniProt Q16539)", "test": "Inhibition of recombinant full-length human SAPK2a at 10 uM using myelin basic protein as substrate measured after 40 mins in presence of [gamma33P]ATP by scintillation counting method"}, "[2]": {"target": "Serine/threonine-protein kinase 17A (Homo sapiens) (UniProt Q9UEE5)", "sequence (Q9UEE5 whole entry)": "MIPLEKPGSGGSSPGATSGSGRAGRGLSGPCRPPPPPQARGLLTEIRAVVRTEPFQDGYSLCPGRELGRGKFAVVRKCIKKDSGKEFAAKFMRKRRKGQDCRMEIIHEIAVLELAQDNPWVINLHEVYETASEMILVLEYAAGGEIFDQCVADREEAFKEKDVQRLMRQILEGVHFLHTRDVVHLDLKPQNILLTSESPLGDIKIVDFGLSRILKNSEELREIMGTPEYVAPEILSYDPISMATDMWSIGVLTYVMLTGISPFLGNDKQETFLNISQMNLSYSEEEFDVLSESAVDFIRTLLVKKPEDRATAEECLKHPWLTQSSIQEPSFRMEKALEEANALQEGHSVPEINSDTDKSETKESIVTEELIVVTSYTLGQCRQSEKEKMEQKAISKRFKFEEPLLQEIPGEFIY", "test": "Inhibition of recombinant full-length human DRAK1 at 10 uM using KKLNRTLSFAEPG as substrate measured after 40 mins in presence of [gamma33P]ATP by scintillation counting method"}, "[3]": {"target": "Protein kinase C zeta type (Homo sapiens) (UniProt Q05513)", "test": "Inhibition of recombinant human PKCzeta (2 to end residues) at 10 uM using ERMRPRKRQGSVRRRV as substrate measured after 40 mins in presence of [gamma33P]ATP by scintillation counting method"}, "[4]": {"target": "Casein kinase I (Homo sapiens) (UniProt Q9HCP0+P78368+P48730+P49674+P48729)", "test": "Inhibition of CK1 (unknown origin) at 10 uM", "type": "protein assay", "summary_of_the_method": "(§1)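 Kinase panel of 422 kinases screened by Eurofins KinaseProfiler at a single test-compound concentration of 10 µM.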"}, "[5]": {"target": "Fibroblast growth factor receptor 4 (Homo sapiens) (UniProt P22455)", "test": "Inhibition of recombinant human FGFR4 (442 to 755 residues) at 10 uM using poly(Glu, Tyr) 4:1 as substrate measured after 40 mins in presence of [gamma33P]ATP by scintillation counting method"}, "[6]": {"target": "Protein polybromo-1 (Homo sapiens) (UniProt Q86U86)", "test": "Binding affinity to human partial length PBRM1 bromodomain 2 (S178 to E291 residues) expressed in bacterial expression system at 1 uM by BROMOscan assay", "summary_of_the_method": "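BROMOscan bromodomain cross-screen run by an outside service, compound at 1 µM against 32 recombinant bromodomains. Binding given as percent of control.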"}, "[7]": {"system": "Calcium/calmodulin-dependent protein kinase kinase 2 (Homo sapiens), Q96RR4 [T85S]", "sequence (Q96RR4 whole entry T85S)": "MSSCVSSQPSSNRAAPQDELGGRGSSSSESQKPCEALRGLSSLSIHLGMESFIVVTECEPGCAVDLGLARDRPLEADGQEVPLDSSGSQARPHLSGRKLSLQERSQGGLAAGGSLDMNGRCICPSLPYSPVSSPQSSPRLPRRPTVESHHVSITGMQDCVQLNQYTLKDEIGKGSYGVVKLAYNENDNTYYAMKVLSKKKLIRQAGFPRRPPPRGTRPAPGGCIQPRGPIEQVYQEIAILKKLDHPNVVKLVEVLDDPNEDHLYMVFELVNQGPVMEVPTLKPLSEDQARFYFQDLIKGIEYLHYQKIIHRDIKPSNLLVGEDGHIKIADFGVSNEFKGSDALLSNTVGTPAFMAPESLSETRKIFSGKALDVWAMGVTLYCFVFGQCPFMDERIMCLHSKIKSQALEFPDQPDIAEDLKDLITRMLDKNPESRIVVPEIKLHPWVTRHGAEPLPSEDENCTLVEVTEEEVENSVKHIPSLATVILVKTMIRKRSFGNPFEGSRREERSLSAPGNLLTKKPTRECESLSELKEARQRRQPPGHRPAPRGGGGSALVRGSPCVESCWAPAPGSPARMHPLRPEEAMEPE", "test": "Inhibition of recombinant full-length human CAMKk2 T85S mutant at 10 uM using calmodulin as substrate measured after 40 mins in presence of [gamma33P]ATP by scintillation counting method"}, "[8]": {"target": "Serine/threonine-protein kinase TAO2 (Homo sapiens) (UniProt Q9UL54)", "test": "Inhibition of human TAO2 (1 to 320 residues) using myelin basic protein as substrate measured after 40 mins in presence of [gamma33P]ATP by scintillation counting method"}, "[9]": {"target": "Dual specificity mitogen-activated protein kinase kinase 3 (Homo sapiens) (UniProt P46734)", "test": "Inhibition of human MKK3 at 10 uM by radiometric method", "summary_of_the_method": "as §1"}, "[10]": {"target": "Serine/threonine-protein kinase 38-like (Homo sapiens) (UniProt Q9Y2H1)", "sequence (Q9Y2H1 2-464 limits assumed)": "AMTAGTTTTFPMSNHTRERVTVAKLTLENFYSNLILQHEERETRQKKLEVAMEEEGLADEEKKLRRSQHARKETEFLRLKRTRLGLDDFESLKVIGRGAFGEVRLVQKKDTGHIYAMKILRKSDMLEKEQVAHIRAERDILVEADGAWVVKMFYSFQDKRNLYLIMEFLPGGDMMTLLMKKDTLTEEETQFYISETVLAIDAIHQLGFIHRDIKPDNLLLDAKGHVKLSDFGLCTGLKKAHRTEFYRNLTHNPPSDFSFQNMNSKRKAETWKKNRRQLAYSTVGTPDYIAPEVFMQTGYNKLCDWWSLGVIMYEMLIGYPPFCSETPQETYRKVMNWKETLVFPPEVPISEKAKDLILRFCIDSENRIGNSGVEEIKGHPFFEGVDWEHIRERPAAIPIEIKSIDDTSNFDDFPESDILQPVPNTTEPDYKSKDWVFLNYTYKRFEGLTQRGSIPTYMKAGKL", "test": "Inhibition of recombinant human NDR2 (83 to end residues) at 10 uM using RSRSRSRSRSRSRSR as substrate measured after 40 mins in presence of [gamma33P]ATP by scintillation counting method"}, "[11]": {"target": "Citron Rho-interacting kinase (Homo sapiens) (UniProt O14578)", "test": "Inhibition of recombinant human CRIK at 10 uM using KKLRRTLSVA as substrate measured after 120 mins in presence of [gamma33P]ATP by scintillation counting method"}, "[12]": {"target": "Serine/threonine-protein kinase PAK 5 (Homo sapiens) (UniProt Q9P286)", "test": "Inhibition of recombinant human PAK5 (425 to end residues) at 10 uM using RRRLSFAEPG as substrate measured after 40 mins in presence of [gamma33P]ATP by scintillation counting method"}, "[13]": {"target": "Testis-specific serine/threonine-protein kinase 2 (Homo sapiens) (UniProt Q96PF2)", "sequence (Q96PF2 whole entry)": "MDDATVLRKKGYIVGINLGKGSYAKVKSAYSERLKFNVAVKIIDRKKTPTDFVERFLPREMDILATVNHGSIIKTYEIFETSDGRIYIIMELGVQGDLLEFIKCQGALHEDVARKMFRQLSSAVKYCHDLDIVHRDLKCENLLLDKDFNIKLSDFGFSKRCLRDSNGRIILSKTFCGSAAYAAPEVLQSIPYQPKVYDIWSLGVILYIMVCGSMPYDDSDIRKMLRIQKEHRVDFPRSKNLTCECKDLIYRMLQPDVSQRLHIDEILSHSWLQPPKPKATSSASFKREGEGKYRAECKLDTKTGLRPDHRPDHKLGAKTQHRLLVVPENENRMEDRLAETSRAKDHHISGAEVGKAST", "test": "Inhibition of recombinant full-length human TSSK2 at 10 uM using KKKVSRSGLYRSPSMPENLNRPR as substrate measured after 40 mins in presence of [gamma33P]ATP by scintillation counting method"}, "[14]": {"system": "Fibroblast growth factor receptor 2 (Homo sapiens), P21802 [N549H]", "test": "Inhibition of recombinant human FGFR2 N549H mutant (456 to 770 residues) at 10 uM using GGEEEEYFELVKKKK as substrate measured after 40 mins in presence of [gamma33P]ATP by scintillation counting method"}, "[15]": {"target": "cAMP-dependent protein kinase catalytic subunit alpha (Homo sapiens) (UniProt P17612)", "test": "Inhibition of recombinant full-length human PKA at 10 uM using Kemptide as substrate measured after 40 mins in presence of [gamma33P]ATP by scintillation counting method"}, "[16]": {"target": "Bromodomain adjacent to zinc finger domain protein 2B (Homo sapiens) (UniProt Q9UIF8)", "sequence (Q9UIF8 whole entry, the tested form may be a part)": "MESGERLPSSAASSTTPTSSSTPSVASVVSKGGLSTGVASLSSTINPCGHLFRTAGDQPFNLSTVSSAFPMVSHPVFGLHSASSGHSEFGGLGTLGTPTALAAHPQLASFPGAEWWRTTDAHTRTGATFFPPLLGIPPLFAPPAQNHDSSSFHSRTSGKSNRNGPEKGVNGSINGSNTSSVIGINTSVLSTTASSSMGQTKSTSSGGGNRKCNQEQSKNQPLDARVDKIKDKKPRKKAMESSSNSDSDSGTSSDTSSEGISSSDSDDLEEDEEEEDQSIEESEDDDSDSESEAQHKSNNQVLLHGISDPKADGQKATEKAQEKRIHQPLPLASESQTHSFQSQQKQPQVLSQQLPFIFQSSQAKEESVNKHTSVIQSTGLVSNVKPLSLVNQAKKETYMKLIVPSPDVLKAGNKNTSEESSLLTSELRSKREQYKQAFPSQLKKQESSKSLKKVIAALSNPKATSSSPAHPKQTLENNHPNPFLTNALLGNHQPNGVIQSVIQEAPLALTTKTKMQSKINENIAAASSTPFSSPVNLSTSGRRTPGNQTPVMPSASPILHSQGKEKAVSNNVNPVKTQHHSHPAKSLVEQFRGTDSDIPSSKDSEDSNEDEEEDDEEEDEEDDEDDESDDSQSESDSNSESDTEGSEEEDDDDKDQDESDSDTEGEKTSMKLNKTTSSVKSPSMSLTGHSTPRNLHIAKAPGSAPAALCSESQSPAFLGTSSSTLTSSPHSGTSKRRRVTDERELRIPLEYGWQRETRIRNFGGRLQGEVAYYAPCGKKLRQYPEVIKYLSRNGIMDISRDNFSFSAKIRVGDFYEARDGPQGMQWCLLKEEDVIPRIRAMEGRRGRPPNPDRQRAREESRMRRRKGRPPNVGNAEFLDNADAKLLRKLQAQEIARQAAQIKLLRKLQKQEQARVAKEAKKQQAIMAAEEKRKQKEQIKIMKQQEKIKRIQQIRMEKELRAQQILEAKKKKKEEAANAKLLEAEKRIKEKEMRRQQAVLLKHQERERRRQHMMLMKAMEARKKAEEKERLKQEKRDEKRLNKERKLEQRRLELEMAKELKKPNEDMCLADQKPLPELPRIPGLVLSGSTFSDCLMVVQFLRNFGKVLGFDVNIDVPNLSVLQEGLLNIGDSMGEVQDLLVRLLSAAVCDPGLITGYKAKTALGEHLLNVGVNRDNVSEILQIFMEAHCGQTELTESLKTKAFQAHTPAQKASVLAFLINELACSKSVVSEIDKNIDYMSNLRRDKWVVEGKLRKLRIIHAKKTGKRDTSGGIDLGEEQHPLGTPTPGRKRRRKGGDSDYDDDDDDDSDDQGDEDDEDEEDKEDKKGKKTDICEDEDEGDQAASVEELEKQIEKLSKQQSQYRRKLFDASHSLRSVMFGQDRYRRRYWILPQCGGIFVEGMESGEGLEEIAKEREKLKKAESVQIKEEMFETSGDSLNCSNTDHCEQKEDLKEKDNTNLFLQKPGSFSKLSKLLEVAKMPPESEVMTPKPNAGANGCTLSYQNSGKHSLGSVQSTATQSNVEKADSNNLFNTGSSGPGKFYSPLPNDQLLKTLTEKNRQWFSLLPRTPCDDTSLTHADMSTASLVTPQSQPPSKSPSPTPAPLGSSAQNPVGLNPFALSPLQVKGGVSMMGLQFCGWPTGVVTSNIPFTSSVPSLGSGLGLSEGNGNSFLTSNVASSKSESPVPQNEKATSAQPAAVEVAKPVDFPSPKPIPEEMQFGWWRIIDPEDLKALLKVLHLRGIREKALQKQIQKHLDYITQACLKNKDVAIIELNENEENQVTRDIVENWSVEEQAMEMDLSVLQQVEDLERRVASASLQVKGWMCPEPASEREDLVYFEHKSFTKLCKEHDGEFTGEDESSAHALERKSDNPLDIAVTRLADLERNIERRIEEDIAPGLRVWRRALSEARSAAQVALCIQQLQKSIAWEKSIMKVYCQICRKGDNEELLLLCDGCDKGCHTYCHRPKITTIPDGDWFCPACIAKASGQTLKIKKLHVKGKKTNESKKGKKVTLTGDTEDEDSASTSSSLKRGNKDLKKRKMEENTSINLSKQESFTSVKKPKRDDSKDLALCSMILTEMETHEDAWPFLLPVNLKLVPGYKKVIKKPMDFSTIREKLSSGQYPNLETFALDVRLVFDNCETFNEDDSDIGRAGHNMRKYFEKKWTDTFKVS", "test": "Binding affinity to human N-terminal His-tagged BAZ2B assessed as change in melting temperature at 10 uM by SYPRO orange dye-based fluorescence assay", "summary_of_the_method": "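Thermal shift with His-tagged human bromodomain at 2 μM final in 10 mM HEPES pH 7.5, 500 mM NaCl. Compound at 10 μM final with 0.1% DMSO; SYPRO Orange at 1:1000. Equilibrated 3 min at 25 °C, then heated from 25 to 95 °C at 1 °C/min. Melting temperature shift taken from fluorescence; at least duplicate.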"}, "[17]": {"target": "Ephrin type-A receptor 3 (Homo sapiens) (UniProt P29320)", "sequence (P29320 whole entry)": "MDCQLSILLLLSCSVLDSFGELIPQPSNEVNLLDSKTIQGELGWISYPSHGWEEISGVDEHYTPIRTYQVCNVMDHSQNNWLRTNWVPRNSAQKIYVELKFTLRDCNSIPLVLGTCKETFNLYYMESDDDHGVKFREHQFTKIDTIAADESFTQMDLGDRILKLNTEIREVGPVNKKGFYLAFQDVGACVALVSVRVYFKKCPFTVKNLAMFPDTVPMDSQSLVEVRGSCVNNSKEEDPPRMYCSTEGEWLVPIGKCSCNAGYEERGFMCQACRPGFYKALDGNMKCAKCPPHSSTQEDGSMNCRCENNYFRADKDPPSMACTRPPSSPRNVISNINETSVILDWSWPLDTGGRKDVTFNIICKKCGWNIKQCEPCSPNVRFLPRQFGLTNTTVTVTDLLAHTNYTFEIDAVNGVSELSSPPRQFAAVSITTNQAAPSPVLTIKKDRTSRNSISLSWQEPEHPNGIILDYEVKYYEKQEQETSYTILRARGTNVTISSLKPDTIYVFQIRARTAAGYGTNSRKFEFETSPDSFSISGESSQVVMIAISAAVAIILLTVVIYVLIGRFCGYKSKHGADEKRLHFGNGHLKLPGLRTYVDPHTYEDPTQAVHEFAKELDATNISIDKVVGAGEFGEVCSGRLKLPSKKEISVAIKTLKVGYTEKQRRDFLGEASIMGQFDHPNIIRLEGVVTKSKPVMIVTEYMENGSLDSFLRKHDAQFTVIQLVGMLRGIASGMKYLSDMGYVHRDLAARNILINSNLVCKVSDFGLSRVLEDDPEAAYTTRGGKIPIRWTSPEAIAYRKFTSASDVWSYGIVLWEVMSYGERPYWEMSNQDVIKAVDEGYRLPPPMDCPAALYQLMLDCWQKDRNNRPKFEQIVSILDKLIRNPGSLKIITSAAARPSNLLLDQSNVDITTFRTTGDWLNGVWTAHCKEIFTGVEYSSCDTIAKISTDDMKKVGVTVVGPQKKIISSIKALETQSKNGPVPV", "test": "Inhibition of recombinant human EphA3 (578 to end residues) at 10 uM using poly(Glu, Tyr) 4:1 as substrate measured after 40 mins in presence of [gamma33P]ATP by scintillation counting method"}, "[18]": {"test": "AUC (0 to infinity) in Sprague-Dawley rat at 10 mg/kg, po administered via gavage by LC-MS/MS analysis", "type": "ADME, organism-based", "design": "dose 10 mg/kg, route oral, time infinity", "settings": "in vivo", "summary_of_the_method": "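Serial jugular blood samples taken at designated times and spun to plasma at 4 ℃. Plasma mixed with acetonitrile holding internal standard, then LC-MS/MS. Parameters from noncompartmental fitting.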"}, "[19]": {"target": "Serine/threonine-protein kinase STK11 (Homo sapiens) (UniProt Q15831)", "test": "Inhibition of recombinant full-length human LKB1 at 10 uM using LSNLYHQGKFLQTFCGSPLYRRR as substrate measured after 40 mins in presence of [gamma33P]ATP by scintillation counting method"}, "[20]": {"target": "Serine/threonine-protein kinase 17B (Homo sapiens) (UniProt O94768)", "test": "Inhibition of recombinant full-length human DRAK2 at 10 uM using KKRPQRRYSNVF as substrate measured after 120 mins in presence of [gamma33P]ATP by scintillation counting method"}, "[21]": {"system": "PI3-kinase p110-alpha/p85-alpha (Homo sapiens), P27986+P42336 [E542K]", "test": "Inhibition of recombinant full-length human PI3K p110alpha/p85alpha E542K mutant at 10 uM using phosphatidylinositol-4, 5-bisphosphate as substrate measured after 40 mins by fluorescence assay", "type": "protein-complex assay"}, "[22]": {"system": "Epidermal growth factor receptor (Homo sapiens), P00533 [L858R]", "test": "Inhibition of recombinant human EGFR L858R mutant (696 to end residues) at 10 uM using poly(Glu, Tyr) 4:1 as substrate measured after 40 mins in presence of [gamma33P]ATP by scintillation counting method"}, "[23]": {"target": "Protein kinase C gamma type (Homo sapiens) (UniProt P05129)", "test": "Inhibition of recombinant full-length human PKCgamma at 10 uM using histone H1 as substrate measured after 40 mins in presence of [gamma33P]ATP by scintillation counting method"}}, "note": "Calls of active or inactive are those of the source. The rule behind the calls is not given here.", "data": [{"smiles": "CN1C[C@H](Nc2nc3cc[nH]c3c(=O)n2C)C[C@H](c2ccc3c(c2)OCCO3)C1", "values": [{"measurement": "inhibition", "setting": "[1]", "result": "inactive"}, {"measurement": "inhibition", "setting": "[2]", "result": "inactive"}, {"measurement": "inhibition", "setting": "[3]", "result": "inactive"}, {"measurement": "inhibition", "setting": "[4]", "result": "inactive"}, {"measurement": "inhibition", "setting": "[5]", "result": "inactive"}, {"measurement": "Activity", "setting": "[6]", "result": "inactive"}, {"measurement": "inhibition", "setting": "[7]", "result": "inactive"}, {"measurement": "inhibition", "setting": "[8]", "result": "inactive"}, {"measurement": "inhibition", "setting": "[9]", "result": "inactive"}, {"measurement": "inhibition", "setting": "[10]", "result": "inactive"}, {"measurement": "inhibition", "setting": "[11]", "result": "inactive"}, {"measurement": "inhibition", "setting": "[12]", "result": "inactive"}, {"measurement": "inhibition", "setting": "[13]", "result": "inactive"}, {"measurement": "inhibition", "setting": "[14]", "result": "inactive"}, {"measurement": "inhibition", "setting": "[15]", "result": "inactive"}, {"measurement": "ΔTm", "setting": "[16]", "result": 1.9, "unit": "°C"}, {"measurement": "inhibition", "setting": "[17]", "result": "inactive"}, {"measurement": "AUC(0-inf)", "setting": "[18]", "result": 2490, "unit": "ng·h/mL"}, {"measurement": "inhibition", "setting": "[19]", "result": "inactive"}, {"measurement": "inhibition", "setting": "[20]", "result": "inactive"}, {"measurement": "inhibition", "setting": "[21]", "result": "inactive"}, {"measurement": "inhibition", "setting": "[22]", "result": "inactive"}, {"measurement": "inhibition", "setting": "[23]", "result": "inactive"}]}]}
